Measurements taken from paper PMC9582731 (RSC Advances, 2022).

How the values were obtained:
[1] = system: acetic acid-induced writhing in mice; assay: Acetic acid-induced writhing analgesic test; type: in vivo; conditions: 3 days, acetic acid i.p., Kunming mice
in vitro = type: cell-based; conditions: mouse
[2] = system: λ-carrageenan-induced mouse paw edema; assay: λ-carrageenan-induced mouse paw edema test; type: in vivo; conditions: 10 mg kg^−1 i.g., 2 h before λ-carrageenan, at 2–6 h, ICR mice
Procedure, shortened: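 Test compound given at a low and a high dose, alongside a blank group, a carrageenan-only model group and an indomethacin positive-control group; paw swelling induced with λ-carrageenan.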

[3] = system: λ-carrageenan-induced paw edema tissue; assay: H&E histological examination of paw edema tissue; type: in vivo, mice; conditions: treated animals vs λ-carrageenan model group
Procedure, shortened: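 Mice given λ-carrageenan to induce paw edema. Groups: blank, model, indomethacin (positive control), and test compound at low and high dose. Paw tissue was examined by H&E staining for histological change or by immunohistochemical staining for TNF-α, including bone.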

In the case of `O=C(O)Cc1ccccc1Nc1c(Cl)cccc1Cl` [Voltaren], the “Effect on number of writhes” value ([1]; 19.5 mg kg^−1 i.g.) is reported as “reduce the number of writhes considerably”.

In the case of `COC1=C[C@@H]2[C@@H]3Cc4ccc(OC)c(O)c4[C@]2(CCN3C)CC1=O` [SIN, Sinomenine], the IC50 (in vitro) is reported as over 100 µM and the “Effect on number of writhes” value ([1]; 200 mg kg^−1 i.g.) is reported as “almost no analgesic effects”.

For `COc1ccc2c(c1)c(CC(=O)O)c(C)n2C(=O)c1ccc(Cl)cc1` [Indo, indomethacin], the IC50 (in vitro) was over 100 µM, the “Effect on paw edema” value [2] was “significantly inhibited the development of edema” and the “Histological change of paw biopsies (H&E)” value [3] was “a reduction in the λ-carrageenan-induced inflammatory response”.
